Source: the EternaBench riboswitch data

System: MS2 coat protein
Test: apparent Kd, MS2 coat protein; higher = weaker binding; RNA-MaP array; FMN 200 µM where present
Procedure, shortened: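 Binding was read on Illumina sequencing-chip clusters where stalled E. coli RNA polymerase had transcribed each design. A titration of SNAP-549-labelled MS2 coat protein began at 0.7 or 1.5 nM and doubled to 3 µM, once without ligand and once with constant ligand, in 100 mM Tris-HCl pH 7.5, 80 mM KCl, 4 mM MgCl2, BSA, DTT, yeast tRNA and Tween-20. The apparent Kd is the median of filtered per-cluster binding-curve fits, based on green signal normalised to red-channel RNA signal and control-cluster median Fmax.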

[1] = designed as: ON switch for flavin mononucleotide, no ligand
[2] = ligand present: flavin mononucleotide, designed as: ON switch for flavin mononucleotide
[3] = designed as: OFF switch for flavin mononucleotide, no ligand
[4] = ligand present: flavin mononucleotide, designed as: OFF switch for flavin mononucleotide

Sequence | apparent Kd [1] | apparent Kd [2] | apparent Kd [3] | apparent Kd [4]
AUACCUUAUGAGAAGGCGGUCAUGAAACAUGAUCGAGGAUAUCAUGUAAACAUGAGGAUCACCCAUGUAUGGGUAUUAUGGUAG | 0.0617 µM | 0.0123 µM | – | –
UUAGAUUAUGAAGGAUAUGGAUCUUAUUAUUAACCAGAAGGUCAACUCAACAUGAGGAUCACCCAUGUAUAAAGGGUAUUAGUU | – | – | 0.134 µM | 0.132 µM
GUGGUGCAUAUACGUGGAUGUACAUGAGGAUCACCCAUGUAAGAGGAUAUGCGGAUACUAGCUCAGCAGAAGGCUUACAAAUAA | – | – | 0.0161 µM | 0.0738 µM
AUACAUGAGGAUCACCCAUGUGGAUCACCCAUGUAAGAUGGUAGAAGGAUGUUAUUAUUAUUUUCAUAGGAUAUACUAUUUAGU | – | – | 0.328 µM | 0.408 µM
UGAGCUACAGGAUAUACGUGACGACCGUGAGGUCGAAGGUUACAUGAGGAUCACCCAUGUAGAAGGGUAGUUCU | – | – | 0.148 µM | 0.148 µM
AUACUCAUGUAAGGAUAUGCAGCCGAAACGGCUGCAGAAGGUACUAUAAUACAUGAGGAUCACCCAUGUCGAAAUAAAAUAGUU | 0.201 µM | 0.0479 µM | – | –
UAUGUAUUCGUAGGAUAUCCGUCGCCACCGUGUGGAGAAGGACGAACAUGAGGAUCACCCAUGUAUCAUGGUGUAGACACUUUC | – | – | 0.126 µM | 0.183 µM
AGCUGGAGAGGAUAUACGUAGGAAAAAAAAGUCUGAUCACUACAUGAGGAUCACCCAUGUAGAAGGCUCUGGCA | – | – | 0.0212 µM | 0.0622 µM
GCCAUUGCAUGAGGAUAUGCUCCCGUUUCGGGAGCAGAAGGCAUGUCAUAAGACAUGAGGAUCACCCAUGUAGUUAAGAUGGCA | 0.398 µM | 0.0152 µM | – | –
ACAGACCAACAGAAGGGUGAGGUGUUGUUCUUCACAGGAUAUGUUGGCAACAUGAGGAUCACCCAUGUUGGUUUUGAAGUACGU | 0.0163 µM | 0.00468 µM | – | –
UUGGACGUCGUAGGCUAUGUAGGAUAUUCCUACAUGAGGAUCACCCAUGUUGACAUGGAAGAAGGACAGAAGGACGAUGUCCAU | 0.173 µM | 0.00435 µM | – | –
CUUGUUUAUGUAGGAUAUGCCUGGCGUGCCUUUGCAGAAGGACAUGAGGAUCACCCAUGUAGUAUGAGGCUUACCCUUGUCGCC | – | – | 0.0282 µM | 0.0245 µM
GUAGUGUAGUGAGGAUAUACGAGAUCGAUAGAUCGGCGAUCCAUAUAUACAUGAGGAUCACCCAUGUAGAAGGCACUUCACUAC | – | – | 0.0075 µM | 0.0915 µM
GUAGCAUUGAGAGGAUAUCCAUACCGGAAACGGACAUGAGGAUCACCCAUGUGGCGAAAGCCAUGGGAGAAGGCUCUAUGUUAC | 0.0111 µM | 0.00496 µM | – | –
GGUACCAUCACAGGAUAUGCUUUUCUUUGGGAAGCAGAAGGGUGUAACAUGAGGAUCACCCAUGUGGUGCCAGGGCGUGAGCCC | 0.182 µM | 0.0147 µM | – | –
AGCAUGUGAGGAUAUGCGGACUCCGGUAAAGCUGGAGUCCAGUAGAAGGCACAUGAGGAUCACCCAUGUGAUAA | – | – | 0.0856 µM | 0.106 µM
GUGCGGUCAGGAUAUGCAUGGCGGGACUUGCGUCGUGGCGUGGAGAAGGGACAUGAGGAUCACCCAUGUGGAGU | – | – | 0.0766 µM | 0.0453 µM
AGGACCAAAACAUCUACAUGAGGAUCACCCAUGUAUCGUAUGCAGGAUAUCCAUGGGUGGGCAGAGGAGAAGGGCAUUAAAAGA | 0.0616 µM | 0.124 µM | – | –
GUCAGCUCGUGAGGAUAUACAUGUGCUGGAGACAGCAUUAAAUUUUUCACAUGAGGAUCACCCAUGUAGAAGGCACGAGCUGAU | – | – | 0.0184 µM | 0.0494 µM
CGCUGUCAUGCAGGAUAUGCAUUGGAUUGCAAUGCAGAAGGGCGAUUACAUGAGGAUCACCCAUGUGUAGACAGUGAAGAAGAG | 0.16 µM | 0.0126 µM | – | –
UUUACUUUGUAGAAGGGUGACAUGAGGAUCACCCAUGUGCGUCGCCUGAAAGACCAGGGUACGCCACAGGAUAUACAAAGUAAG | 0.0565 µM | 0.0404 µM | – | –
GGAUUACAUGAGGAUCACCCAUGUAGAAGGCGCCUGGGAGACCAGCGCGAGGUAGAAGACCCGGGCGAGGAUAUACAGGAGGGC | – | – | 0.0255 µM | 0.0564 µM
AGUGUCAUCGAGAAGGCCUCAACAUGAGGAUCACCCAUGUUGCAAAAUGGGAGGAUAUCGCAAAAACAGCUACGUUUCGUAGCA | 0.0454 µM | 0.00743 µM | – | –
GUAGCAUACCGAGGAUAUUCAUACAGGAAACUGACAUGAGGAUCACCCAUGUGGCGAAAGCCUUGGGAGAAGGCGGAAUGCUAC | 0.637 µM | 0.0284 µM | – | –
GGACGUCAGAUUAACAUGAGGAUCACCCAUGUCUUUUGACAUGAGGAUAUGCAUCCUAAUUGGAUGCAGAAGGCAUGGACGUCC | 1.02 µM | 0.084 µM | – | –
AUGGAUAUCACAGGAUAUGCCAUGGAUACCAUGGCAGAAGGGUGAUCCAUCCUAUGUAAAUACAUGAGGAUCACCCAUGUGUCC | 0.0161 µM | 0.0137 µM | – | –
CAGUACUGAGGAUAUACAUGAGGAUCACCCAUGUAUUCCAGCUAGGAAACUAGCACAUGUAGAAGGCAGUACUG | – | – | 0.0142 µM | 0.0311 µM
UGUCGGAGCUGAGGAUAUUACAUGAGGAUCACCCAUGUAUGAACCAAUAGCUGGAAACAGCAAUGUAAGAAGGCUGCUCCGACA | – | – | 0.00565 µM | 0.0341 µM

Sequence | apparent Kd [1] | apparent Kd [2] | apparent Kd [3] | apparent Kd [4]
CCUUGUAUUGAGGAUAUGCGCCGGCUCGCUGGCGCAGAAGGCGGCACAUGAGGAUCACCCAUGUCAGUUCGCGA | – | – | 0.00934 µM | 0.012 µM
AAAAAACAUGAGGAUCACCCAUGUCAGGAUAUCGUGCAGAAAAAAAAAAAAAACUGCACGAGAAGGGACAUGAA | – | – | 0.236 µM | 0.192 µM
ACUAGAAGCGUGAAAUAUCACAUGAGGAUCACCCAUGUGACGCAGGAUAUAACAAAAUCAGAAGGUUAGAAGGGUGAGCACGCC | 0.0268 µM | 0.0202 µM | – | –
ACUAAACGAGGAUAUACUGACAGGCCUCAGACAUACAUCAAACAUGAGGAUCACCCAUGUAGAAGGCGUAAACU | – | – | 0.0372 µM | 0.0367 µM
UGUCGGAGCAGAGGAUAUUACAUGAGGAUCACCCAUGUAUGAACCAAUAGCCGGAAACAGCAAUGUAAGAAGGCUGCUCCGACA | – | – | 0.00464 µM | 0.00688 µM
AGUGUCAUCGAGAAGGCCUUGACAUGAGGAUCACCCAUGUUGUAACAUGGGAGGAUAUCGAUGAUACAGCUACGUUUCGUAGCA | 0.625 µM | 0.0473 µM | – | –
UGAAGGUAAGGAUAUACAUGAGGAUCACCCAUGUUGUCAUUUCUGUCUGGGCAGGCAUGUAGAAGGUACCUACA | – | – | 0.0264 µM | 0.0873 µM
AGCGGAUUGUAGAAGGGUGACAUGAGGAUCACCCAUGUUCAAAUGCGAUUUUCGGUAAUUGAUCCACAGGAUAUACUGUCCGAG | 0.976 µM | 0.427 µM | – | –
GAGAAGUCAGGAUAUGCAUGGCGGGACUUGCGUCGUGGCGUGCAGAAGGGACAUGAGGAUCACCCAUGUGGAGU | – | – | 0.163 µM | 0.235 µM
CGUUGAUAAUAUCUUCACAUGAGGAUCACCCAUGUCGCUCGACAGGAUAUAUUUGAGUUGUUUAAGUAGAAGGGUCGCAGAUGC | 0.148 µM | 0.136 µM | – | –
CCAUCGAGUGUGAGGAUAUGCUGUUCGAAAGAGCAGCAGAAGGCACAUGAGGAUCACCCAUGUGGAUACGGUGG | – | – | 0.0291 µM | 0.212 µM
GUAGCAUAAUCAGGAUAUUCAGAGAAUAAAUAAACAUGAGGAUCACCCAUGUGGCGAAAGCCUAGGGAGAAGGGAUAAUGCUAC | 0.118 µM | 0.0248 µM | – | –
UCUGUCCUUGUCAGGAUAUCGAUGGUAAGACCAUGCGAGAAGGGACAUGAGGAUCACCCAUGUUCGACCUGGGU | – | – | 0.176 µM | 0.222 µM
UAGUAUCAACGAGGAUAUAAUAUGUUCAAUUUUUUAUAUUGUUUACAUGAGGAUCACCCAUGUUAUUAGAAGGCGUAUGGGAUU | 0.0618 µM | 0.0477 µM | – | –
UGAUCGAGAGAUCUUAGAUUCUGGUAGGAUAUACAUUAUGUAUGAUAUACAUGAGGAUCACCCAUGUAGAAGGACUAGAGUCUA | – | – | 0.0062 µM | 0.00939 µM
AGUUGGCGAGGAUAUACAUGAGGAUCACCCAUGUGAAAUAUAAUAGUGAGGAAGAAAAGUAGAAGGCGCUGACA | – | – | 0.0483 µM | 0.281 µM
UAUAUAUAGUAAGGAUAUGUAAAUAUUUUAUAAACAGAAGGUACUGACAUGAGGAUCACCCAUGUUUUAGUGUGGGCAUGUAGA | – | – | 0.0793 µM | 0.139 µM
CGGUGACGUGUAGGAUAUGGAGGUGGGUUUUGGCCAGAAGGACAUGAGGAUCACCCAUGUGGUAGAGGGUUGGCGGCGGCCCGU | – | – | 0.015 µM | 0.0147 µM
GCGAAUAACGAGGAUAUCGUAUCGGAAACGAUACGAGAAGGUGUAACAUGAGGAUCACCCAUGUUCCUCAACGC | – | – | 0.0375 µM | 0.0364 µM
GGAAAACAUGAGGAUCACCCAUGUGAGGAUAUCGAUGUCCAAUUUAAAGUGCGGGACUCGAGAAGGCACUUGGA | – | – | 0.043 µM | 0.0301 µM
GUACAGAUCACAGGAUAUCACGUCGUUUAGACGUGAGAAGGGUGAUCACACAUGAAUAUUAAUACAUGAGGAUCACCCAUGUAC | 0.036 µM | 0.0977 µM | – | –
GGUUGGCGAGGAUAUACAUGAGGAUCACCCAUGUGGUCCUGUGGCUGGUAAAACCUUUGUAGAAGGCGCGGGUC | – | – | 0.215 µM | 0.24 µM
AUUUAGAGAGGAUAUAUAAUGUGAAACAUGAGGAUCACCCAUGUAAUAUUAUGGAUGUAAAUAGAAGGCUCAUUUA | – | – | 0.0327 µM | 0.0277 µM
UUAAUUUGAUGAUAUUAUGACAUUAGAAGGCUGUACAUGUUGAUACAUGAGGAUCACCCAUGUAUAGAGGAUAUAGACAAUUUU | – | – | 0.0409 µM | 0.0917 µM
AUUAUGUAAGGAUAUCUUACAUGUGACUUCGGUCACUGUUAAGAGAAGGUACAUGAGGAUCACCCAUGUAGAAC | – | – | 0.0187 µM | 0.0287 µM
UGAUAGGACAGAGGAUAUACCGAUAGGAGAUACUAUCGACUAUUCCUCACAUGAGGAUCACCCAUGUAGAAGGCUGUCCUAUCU | – | – | 0.0155 µM | 0.0602 µM
GCCAGGAUGUGAGGAUAUGCUGAGGAUACCUCAGCAGAAGGCACAUGAGGAUCACCCAUGUACACUUAUCAUAAAUACCCUGGC | – | – | 0.0135 µM | 0.0181 µM
